Assay results: ChEMBL document CHEMBL4665829, “Synthesis, Structure-Activity Relationship, and Antimalarial Efficacy of 6-Chloro-2-arylvinylquinolines” (J Med Chem, 2020)

tested on: Plasmodium falciparum; assay: Antiplasmodial activity against chloroquine-resistant Plasmodium falciparum Dd2 infected in human erythrocytes assessed as reduction in microbial growth after 72 hrs by SYBR green I staining based fluorescence assay; type: functional, organism-based; conditions: Dd2, Erythrocyte
Method in brief: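 SYBR Green I assay: twofold serial dilutions on P. falciparum cultures at 1% parasitemia, 1% hematocrit, 37 °C, 5% CO₂, 72 h, max 0.1% DMSO. DMSO and CQ as growth and inhibition controls. Plates frozen at −80 °C, thawed, lysed in Tris/saponin/EDTA/Triton buffer with 0.01% SYBR Green I, 1 h dark at room temperature. Fluorescence read at 485 ex/530 em. EC50 by nonlinear dose–response fit.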

SMILES | EC50
CN(C)CCCCNc1cc(/C=C/c2ccccc2)nc2ccc(Cl)cc12 | 68 nM
Cc1cc(NCCCCN(C)C)c2cc(Cl)ccc2n1 | 1240 nM
CN1CCN(CCCCNc2cc(/C=C/c3ccc(F)cc3)nc3ccc(Cl)cc23)CC1 | 43 nM
Fc1ccc(/C=C/C=C/c2cc(NCCCCN3CCOCC3)c3cc(Cl)ccc3n2)cc1 | 96.5 nM
Clc1ccc2nc(-c3ccccc3)cc(NCCCCN3CCOCC3)c2c1 | 423 nM
CN(C)CCNc1cc(/C=C/c2ccccc2)nc2ccccc12 | 80.7 nM
CN(C)CCNc1cc(/C=C/c2nccs2)nc2ccc(Cl)cc12 | 240 nM
Fc1ccc(/C=C/c2cc(NCCN3CCCC3)c3cc(Cl)ccc3n2)cc1 | 92.3 nM
Clc1ccc2nc(/C=C/c3ccncc3)cc(NCCN3CCOCC3)c2c1 | 137 nM
COc1ccc2nc(/C=C/c3cccs3)cc(NCCN(C)C)c2c1 | 80 nM
CN(C)CCNc1cc(/C=C/c2ccc(F)cc2)nc2ccccc12 | 25.5 nM
Fc1ccc(/C=C/c2cc(N3CCCC3)c3cc(Cl)ccc3n2)cc1 | 428 nM
COc1cc(/C=C/c2cc(NCCN(C)C)c3cc(F)ccc3n2)cc(OC)c1OC | 38.6 nM
CN(C)CCNc1cc(/C=C/c2ccncc2)nc2ccc(F)cc12 | 36.1 nM
Clc1ccc2nc(/C=C/C=C/c3ccccc3)cc(NCCCCN3CCOCC3)c2c1 | 143 nM
COc1ccc(/C=C/c2cc(NCCN(C)C)c3cc(OC)ccc3n2)cc1 | 43.6 nM
Fc1ccc(/C=C/c2cc(NCCCCN3CCOCC3)c3cc(Cl)ccc3n2)nc1 | 73.1 nM
Clc1ccc2nc(/C=C/c3ccncc3)cc(N3CCCC3)c2c1 | 1180 nM
Fc1ccc(/C=C/c2cc(N3CCOCC3)c3cc(Cl)ccc3n2)cc1 | 6750 nM
COc1ccc(/C=C/c2cc(NCCN(C)C)c3cc(F)ccc3n2)cc1OC | 41.1 nM
CN(C)CCNc1cc(/C=C/c2ccccc2)nc2ccc(F)cc12 | 21 nM
FC(F)(F)c1ccc(/C=C/c2cc(NCCCN3CCOCC3)c3cc(Cl)ccc3n2)cc1 | 84.8 nM

SMILES | EC50
Fc1cnccc1/C=C/c1cc(NCCCCN2CCOCC2)c2cc(Cl)ccc2n1 | 79.6 nM
COc1ccc2nc(/C=C/c3cccc([N+](=O)[O-])c3)cc(NCCN(C)C)c2c1 | 49.5 nM
N#Cc1ccc(/C=C/c2cc(N3CCOCC3)c3cc(Cl)ccc3n2)cc1 | 1010 nM
CN(C)CCNc1cc(CCc2ccncc2)nc2ccc(Cl)cc12 | 259 nM
COc1ccc2nc(C)cc(NCCN(C)C)c2c1 | 5520 nM
COc1ccc2nc(/C=C/c3ccco3)cc(NCCN(C)C)c2c1 | 88.7 nM
CN(C)CCNc1cc(/C=C/c2cccs2)nc2ccc(Cl)cc12 | 29.7 nM
FC(F)(F)c1cccc(/C=C/c2cc(NCCCCN3CCOCC3)c3cc(Cl)ccc3n2)c1 | 33.9 nM
Clc1ccc2nc(/C=C/c3ccccc3)cc(NCCN3CCCC3)c2c1 | 107 nM
CN(C)CCNc1cc(/C=C/c2ccc([N+](=O)[O-])cc2)nc2ccccc12 | 47.9 nM
Clc1ccc2nc(-c3ccncc3)cc(NCCCCN3CCOCC3)c2c1 | 796 nM
FC(F)(F)Oc1ccc(/C=C/c2cc(NCCCCN3CCOCC3)c3cc(Cl)ccc3n2)cc1 | 56.6 nM
CN(C)CCNc1cc(/C=C/c2ccc([N+](=O)[O-])cc2)nc2ccc(F)cc12 | 30.9 nM
CN(C)CCNc1cc(/C=C/c2cccnc2)nc2ccc(Cl)cc12 | 33.6 nM
COc1ccc(/C=C/c2cc(NCCN(C)C)c3cc(F)ccc3n2)cc1 | 37.8 nM
COc1ccc2nc(/C=C/c3ccc(F)cc3)cc(NCCN(C)C)c2c1 | 32.9 nM
CN(C)CCNc1cc(/C=C/c2ccc([N+](=O)[O-])cc2)nc2ccc(Cl)cc12 | 28.7 nM
Fc1cc(/C=C/c2cc(NCCCCN3CCOCC3)c3cc(Cl)ccc3n2)cc(F)c1F | 130 nM
Clc1ccc2nc(/C=C/c3ccncc3)cc(N3CCOCC3)c2c1 | 3590 nM
CN1CCN(CCNc2cc(/C=C/c3ccncc3)nc3ccc(Cl)cc23)CC1 | 53.3 nM
FC(F)(F)c1cc(/C=C/c2cc(NCCCCN3CCOCC3)c3cc(Cl)ccc3n2)cc(C(F)(F)F)c1 | 108 nM
Cc1cc(NCCN(C)C)c2cc(Cl)ccc2n1 | 732 nM
